Key:
[1] = Genotoxicity in Salmonella typhimurium TA1535 harboring pSK1002 assessed as umu gene induction at 0.0005 mg/ml in presence of Sprague-Dawley rat liver S9 fraction after by SOS/umu assay relative to control; assay type: toxicity, organism-based; conditions: salmonella enterica subsp. enterica serovar typhimurium, read-out: FC
[2] = Genotoxicity in Salmonella typhimurium TA1535 harboring pSK1002 assessed as umu gene induction at 0.0002 mg/ml in absence of Sprague-Dawley rat liver S9 fraction after by SOS/umu assay relative to control; assay type: toxicity, organism-based; conditions: salmonella enterica subsp. enterica serovar typhimurium, read-out: FC
[3] = Genotoxicity in Salmonella typhimurium TA1535 harboring pSK1002 assessed as survival at 0.002 mg/ml in presence of Sprague-Dawley rat liver S9 fraction after by SOS/umu assay relative to control; assay type: toxicity, organism-based; conditions: salmonella enterica subsp. enterica serovar typhimurium, read-out: Survival
[4] = Genotoxicity in Salmonella typhimurium TA1535 harboring pSK1002 assessed as survival at 0.004 mg/ml in presence of Sprague-Dawley rat liver S9 fraction after by SOS/umu assay relative to control; assay type: toxicity, organism-based; conditions: salmonella enterica subsp. enterica serovar typhimurium, read-out: Survival
[5] = Genotoxicity in Salmonella typhimurium TA1535 harboring pSK1002 assessed as umu gene induction at 0.001 mg/ml in absence of Sprague-Dawley rat liver S9 fraction after by SOS/umu assay relative to control; assay type: toxicity, organism-based; conditions: salmonella enterica subsp. enterica serovar typhimurium, read-out: FC
[6] = Genotoxicity in Salmonella typhimurium TA1535 harboring pSK1002 assessed as survival at 0.002 mg/ml in absence of Sprague-Dawley rat liver S9 fraction after by SOS/umu assay relative to control; assay type: toxicity, organism-based; conditions: salmonella enterica subsp. enterica serovar typhimurium, read-out: Survival
[7] = Genotoxicity in Salmonella typhimurium TA1535 harboring pSK1002 assessed as umu gene induction at 0.004 mg/ml in absence of Sprague-Dawley rat liver S9 fraction after by SOS/umu assay relative to control; assay type: toxicity, organism-based; conditions: salmonella enterica subsp. enterica serovar typhimurium, read-out: FC
[8] = Solubility of the compound in DSPC:cholesterol:DSPE-PEG2000-Mal:DOPE-Rho lipid mixture at 250 uM; assay type: physicochemical
In short: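 Compound added at 250 µM drug to the initial liposome lipid mixture (10 mM total lipid); precipitation and UV-visible absorbance above 300 nm assessed after encapsulation, removal of unencapsulated material and extraction with 1% w/v SDS in RPMI-A.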

[9] = Genotoxicity in Salmonella typhimurium TA1535 harboring pSK1002 assessed as survival at 0.0005 mg/ml in presence of Sprague-Dawley rat liver S9 fraction after by SOS/umu assay relative to control; assay type: toxicity, organism-based; conditions: salmonella enterica subsp. enterica serovar typhimurium, read-out: Survival
[10] = Genotoxicity in Salmonella typhimurium TA1535 harboring pSK1002 assessed as umu gene induction at 0.002 mg/ml in absence of Sprague-Dawley rat liver S9 fraction after by SOS/umu assay relative to control; assay type: toxicity, organism-based; conditions: salmonella enterica subsp. enterica serovar typhimurium, read-out: FC
[11] = Genotoxicity in Salmonella typhimurium TA1535 harboring pSK1002 assessed as survival at 0.001 mg/ml in presence of Sprague-Dawley rat liver S9 fraction after by SOS/umu assay relative to control; assay type: toxicity, organism-based; conditions: salmonella enterica subsp. enterica serovar typhimurium, read-out: Survival
[12] = Genotoxicity in Salmonella typhimurium TA1535 harboring pSK1002 assessed as umu gene induction at 0.001 mg/ml in presence of Sprague-Dawley rat liver S9 fraction after by SOS/umu assay relative to control; assay type: toxicity, organism-based; conditions: salmonella enterica subsp. enterica serovar typhimurium, read-out: FC
Plasmodium falciparum [13] = assay: Antiplasmodial activity against chloroquine-sensitive Plasmodium falciparum 3D7 by [3H]-hypoxanthine incorporation assay; assay type: functional, organism-based; conditions: Plasmodium falciparum, 3D7
In short: (§1)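 Blood-stage P. falciparum 3D7 and FCR-3 were tested by a modified [3H]-hypoxanthine incorporation assay. Chloroquine was the reference in all runs.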

[14] = Genotoxicity in Salmonella typhimurium TA1535 harboring pSK1002 assessed as survival at 0.004 mg/ml in absence of Sprague-Dawley rat liver S9 fraction after by SOS/umu assay relative to control; assay type: toxicity, organism-based; conditions: salmonella enterica subsp. enterica serovar typhimurium, read-out: Survival
[15] = Cytotoxicity against human HepG2A16 cells by MTT assay; assay type: cell-based; conditions: HepG2A16 cells
In short: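 MTT viability assay on HepG2-A16 cells, giving CC50 values.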

[16] = Genotoxicity in Salmonella typhimurium TA1535 harboring pSK1002 assessed as umu gene induction at 0.004 mg/ml in presence of Sprague-Dawley rat liver S9 fraction after by SOS/umu assay relative to control; assay type: toxicity, organism-based; conditions: salmonella enterica subsp. enterica serovar typhimurium, read-out: FC
[17] = Genotoxicity in Salmonella typhimurium TA1535 harboring pSK1002 assessed as umu gene induction at 0.0005 mg/ml in absence of Sprague-Dawley rat liver S9 fraction after by SOS/umu assay relative to control; assay type: toxicity, organism-based; conditions: salmonella enterica subsp. enterica serovar typhimurium, read-out: FC
[18] = Genotoxicity in Salmonella typhimurium TA1535 harboring pSK1002 assessed as umu gene induction at 0.002 mg/ml in presence of Sprague-Dawley rat liver S9 fraction after by SOS/umu assay relative to control; assay type: toxicity, organism-based; conditions: salmonella enterica subsp. enterica serovar typhimurium, read-out: FC
[19] = Genotoxicity in Salmonella typhimurium TA1535 harboring pSK1002 assessed as survival at 0.0002 mg/ml in presence of Sprague-Dawley rat liver S9 fraction after by SOS/umu assay relative to control; assay type: toxicity, organism-based; conditions: salmonella enterica subsp. enterica serovar typhimurium, read-out: Survival
[20] = Selectivity index, ratio of CC50 for human HepG2A16 cells by MTT assay to IC50 for multidrug-resistant Plasmodium falciparum FCR-3; assay type: toxicity; conditions: HepG2A16 cells, read-out: Ratio CC50/IC50
In short: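 HepG2-A16 human hepatoma cells were tested by MTT viability assay to give CC50. Blood-stage activity was measured against the multidrug-resistant P. falciparum FCR-3 strain by [3H]-hypoxanthine incorporation to give IC50. SI = CC50 HepG2 / FCR-3 IC50.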

Plasmodium falciparum [21] = assay: Antiplasmodial activity against multidrug-resistant Plasmodium falciparum FCR-3 by [3H]-hypoxanthine incorporation assay; assay type: functional, organism-based, FCR-3/Gambia; conditions: Plasmodium falciparum, FCR-3/Gambia; in short: as §1
[22] = Genotoxicity in Salmonella typhimurium TA1535 harboring pSK1002 assessed as survival at 0.001 mg/ml in absence of Sprague-Dawley rat liver S9 fraction after by SOS/umu assay relative to control; assay type: toxicity, organism-based; conditions: salmonella enterica subsp. enterica serovar typhimurium, read-out: Survival
[23] = Genotoxicity in Salmonella typhimurium TA1535 harboring pSK1002 assessed as survival at 0.0005 mg/ml in absence of Sprague-Dawley rat liver S9 fraction after by SOS/umu assay relative to control; assay type: toxicity, organism-based; conditions: salmonella enterica subsp. enterica serovar typhimurium, read-out: Survival
[24] = Genotoxicity in Salmonella typhimurium TA1535 harboring pSK1002 assessed as survival at 0.0002 mg/ml in absence of Sprague-Dawley rat liver S9 fraction after by SOS/umu assay relative to control; assay type: toxicity, organism-based; conditions: salmonella enterica subsp. enterica serovar typhimurium, read-out: Survival
[25] = Genotoxicity in Salmonella typhimurium TA1535 harboring pSK1002 assessed as umu gene induction at 0.0002 mg/ml in presence of Sprague-Dawley rat liver S9 fraction after by SOS/umu assay relative to control; assay type: toxicity, organism-based; conditions: salmonella enterica subsp. enterica serovar typhimurium, read-out: FC
[26] = Genotoxicity in Salmonella typhimurium TA1535 harboring pSK1002 assessed as umu gene induction at 0.016 mg/ml in absence of Sprague-Dawley rat liver S9 fraction after by SOS/umu assay relative to control; assay type: toxicity, organism-based; conditions: salmonella enterica subsp. enterica serovar typhimurium, read-out: FC
[27] = Genotoxicity in Salmonella typhimurium TA1535 harboring pSK1002 assessed as umu gene induction at 0.008 mg/ml in absence of Sprague-Dawley rat liver S9 fraction after by SOS/umu assay relative to control; assay type: toxicity, organism-based; conditions: salmonella enterica subsp. enterica serovar typhimurium, read-out: FC
[28] = Genotoxicity in Salmonella typhimurium TA1535 harboring pSK1002 assessed as survival at 0.008 mg/ml in absence of Sprague-Dawley rat liver S9 fraction after by SOS/umu assay relative to control; assay type: toxicity, organism-based; conditions: salmonella enterica subsp. enterica serovar typhimurium, read-out: Survival
[29] = Genotoxicity in Salmonella typhimurium TA1535 harboring pSK1002 assessed as survival at 0.016 mg/ml in absence of Sprague-Dawley rat liver S9 fraction after by SOS/umu assay relative to control; assay type: toxicity, organism-based; conditions: salmonella enterica subsp. enterica serovar typhimurium, read-out: Survival
[30] = Genotoxicity in Salmonella typhimurium TA1535 harboring pSK1002 assessed as survival at 0.008 mg/ml in presence of Sprague-Dawley rat liver S9 fraction after by SOS/umu assay relative to control; assay type: toxicity, organism-based; conditions: salmonella enterica subsp. enterica serovar typhimurium, read-out: Survival
[31] = Genotoxicity in Salmonella typhimurium TA1535 harboring pSK1002 assessed as survival at 0.016 mg/ml in presence of Sprague-Dawley rat liver S9 fraction after by SOS/umu assay relative to control; assay type: toxicity, organism-based; conditions: salmonella enterica subsp. enterica serovar typhimurium, read-out: Survival
[32] = Genotoxicity in Salmonella typhimurium TA1535 harboring pSK1002 assessed as umu gene induction at 0.008 mg/ml in presence of Sprague-Dawley rat liver S9 fraction after by SOS/umu assay relative to control; assay type: toxicity, organism-based; conditions: salmonella enterica subsp. enterica serovar typhimurium, read-out: FC
[33] = Genotoxicity in Salmonella typhimurium TA1535 harboring pSK1002 assessed as umu gene induction at 0.016 mg/ml in presence of Sprague-Dawley rat liver S9 fraction after by SOS/umu assay relative to control; assay type: toxicity, organism-based; conditions: salmonella enterica subsp. enterica serovar typhimurium, read-out: FC

SMILES: OC(CCN1CCN(C(c2ccccc2)c2ccccc2)CC1)c1ccc(F)c(Cl)c1 (stereo not drawn)
- fold induction at 0.0005 mg/ml [1]: 0.9
- fold induction at 0.0002 mg/ml [2]: 0.8
- viability at 0.002 mg/ml [3]: 73.1%
- viability at 0.004 mg/ml [4]: 87.7%
- fold induction at 0.001 mg/ml [5]: 1
- viability at 0.002 mg/ml [6]: 103%
- fold induction at 0.004 mg/ml [7]: 0.8
- solubility [8]: Insoluble
- viability at 0.0005 mg/ml [9]: 97.7%
- fold induction at 0.002 mg/ml [10]: 1
- viability at 0.001 mg/ml [11]: 91.4%
- fold induction at 0.001 mg/ml [12]: 0.5
- IC50 (Plasmodium falciparum [13]): 5.11 µM
- viability at 0.004 mg/ml [14]: 119%
- CC50 [15]: 269 µM
- fold induction at 0.004 mg/ml [16]: 1.2
- fold induction at 0.0005 mg/ml [17]: 0.9
- fold induction at 0.002 mg/ml [18]: 1.1
- viability at 0.0002 mg/ml [19]: 92.3%
- selectivity ratio [20]: 194
- IC50 (Plasmodium falciparum [21]): 1.39 µM
- viability at 0.001 mg/ml [22]: 105%
- viability at 0.0005 mg/ml [23]: 117%
- viability at 0.0002 mg/ml [24]: 110%
- fold induction at 0.0002 mg/ml [25]: 1

SMILES: OC(CCN1CCN(C(c2ccccc2)c2ccccc2)CC1)c1ccc(Cl)cc1 (stereo not drawn)
- fold induction at 0.0005 mg/ml [1]: 0.6
- fold induction at 0.0002 mg/ml [2]: 1
- viability at 0.002 mg/ml [3]: 88.9%
- viability at 0.004 mg/ml [4]: 89.5%
- fold induction at 0.001 mg/ml [5]: 1.1
- fold induction at 0.016 mg/ml [26]: 0.9
- viability at 0.002 mg/ml [6]: 108%
- fold induction at 0.008 mg/ml [27]: 0.9
- viability at 0.008 mg/ml [28]: 125%
- viability at 0.016 mg/ml [29]: 112%
- fold induction at 0.004 mg/ml [7]: 1
- solubility [8]: Insoluble
- viability at 0.008 mg/ml [30]: 98.8%
- viability at 0.0005 mg/ml [9]: 94.3%
- fold induction at 0.002 mg/ml [10]: 1
- viability at 0.001 mg/ml [11]: 96.7%
- fold induction at 0.001 mg/ml [12]: 0.6
- IC50 (Plasmodium falciparum [13]): 24.9 µM
- viability at 0.004 mg/ml [14]: 102%
- CC50 [15]: 462 µM
- fold induction at 0.004 mg/ml [16]: 1
- fold induction at 0.0005 mg/ml [17]: 0.9
- viability at 0.016 mg/ml [31]: 86.6%
- fold induction at 0.002 mg/ml [18]: 0.7
- viability at 0.0002 mg/ml [19]: 96.4%
- selectivity ratio [20]: 118
- IC50 (Plasmodium falciparum [21]): 3.93 µM
- viability at 0.001 mg/ml [22]: 106%
- viability at 0.0005 mg/ml [23]: 110%
- viability at 0.0002 mg/ml [24]: 105%
- fold induction at 0.008 mg/ml [32]: 0.9
- fold induction at 0.016 mg/ml [33]: 1.1
- fold induction at 0.0002 mg/ml [25]: 1
